For 10 compounds, IC50 and Intensity of erythemia results are on record in ChEMBL document CHEMBL1132148, “Synthesis and biological activity of (hydroxymethyl)- and (diethylaminomethyl)benzopsoralens” (J Med Chem, 1999).

A short description of experiment [1]: The IC50-UVA is the dose of UVA light which in the presence of fixed drug concentration (20 uM) is necessary to induce a 50% inhibition of clonal growth by incubation at the ground state by keeping mammalian cells in the dark. Type of experiment: functional. The method, boiled down:
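HeLa cells were grown in F-12 Ham with 5% FCS at 37 °C under 5% CO2, seeded at 1.5–2 × 10^5 and given 20 μM compound after 24 h. Cells had 15 min of dark uptake, then increasing UVA doses. Afterwards 200 cells were replated in 10% FCS medium for 7 days and colonies of ≥50 cells were counted. Clonal efficiency is colonies over cells seeded. IC50-UVA is the UVA dose giving 50% inhibition.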

Experiment [2] is filed under the species Cavia porcellus. Briefly: Phototoxicity on guinea pig skin was calculated at concentration of 30 uM.cm-2 and UVA light dose 20 kJ.me-2.-- indicates no erythemia. Type of experiment: functional, organism-based. The method, boiled down: (§1)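 Depilated albino guinea pigs (outbred Dunkin-Hartley) received test compounds topically as 4.5 mM methanol solutions and were then exposed to UVA. The read-out was erythema scoring.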

Experiment [3] in a line: The IC50-dark is the drug concentration necessary to induce a 50% inhibition of clonal growth by incubation at the ground state by keeping mammalian cells in the dark. Type of experiment: functional. The method, boiled down: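 HeLa cells seeded at 1.5–2 × 10^5 were exposed after 24 h to compound in serum-containing growth medium for 3 h at 37 °C under 5% CO2, in the dark and without UVA. Controls had 0.5% DMSO. Afterwards 200 cells were replated and grown 7 days, and colonies of ≥50 cells were counted. IC50 is the concentration halving clonal efficiency.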

Experiment [4] is described as follows: The IC50-UVA is the dose of UVA light which in the presence of fixed drug concentration (20 uM) is necessary to induce a 50% inhibition of DNA synthesis by incubation at the ground state by keeping mammalian cells in the dark. The experiment is classed as functional. The method, boiled down:
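Ehrlich cells (Lettré strain) at 2 × 10^7 cells·mL-1 in PBS were irradiated with increasing UVA doses in the presence of 20 μM compound, with final DMSO ≤0.5%. Then 10^6 cells were labelled with 40 kBq·mL-1 [3H]thymidine for 30 min at 37 °C. Incorporation is given as % of untreated control, and IC50-UVA is the UVA dose (kJ·m-2) giving 50% inhibition.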

The nature of experiment [5]: The IC50-dark is the drug concentration necessary to induce a 50% inhibition of DNA synthesis by incubation at the ground state by keeping mammalian cells in the dark. Type of experiment: functional. The method, boiled down:
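Ehrlich cells (Lettré strain) in PBS received compound at room temperature without irradiation, with final DMSO ≤0.5%. They were then held 30 min at 37 °C in the dark with 40 kBq·mL-1 [3H]thymidine. DNA-incorporated radioactivity is expressed as % of untreated controls, and IC50 is the concentration giving 50% inhibition.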

For experiment [6], the species on record is Cavia porcellus. Briefly: Phototoxicity on guinea pig skin was calculated at concentration of 4 uM.cm-2 and UVA light dose 5 kJ.me-2.+-- barely erythemia. The experiment is classed as functional, organism-based. In outline:
as §1

Experiment [7] is filed under the species Cavia porcellus. Put plainly: Phototoxicity on guinea pig skin was calculated at concentration of 30 uM.cm-2 and UVA light dose 5 kJ.me-2. ++++ medium erythemia. Type of experiment: functional, organism-based. As to conditions: in the assay text read “strong erythema with edema” for “medium erythemia”. In outline:
as §1

The species entered for experiment [8] is Cavia porcellus. Briefly: Phototoxicity on guinea pig skin was calculated at concentration of 2 uM.cm-2 and UVA light dose 5 kJ.me-2.-- indicates no erythemia. The experiment is classed as functional, organism-based. The method, boiled down:
as §1

The source made the active and inactive calls. The rule behind the calls is not given here.

As for `O=c1ccc2c(CO)c3c(cc2o1)oc1ccccc13`, the IC50 in experiment [1] came to 0.23 kJ m**-2; in experiment [3], 25 µM; in experiment [4] it was 8.3 kJ m**-2; in experiment [5] it was 10.9 µM. Moreover, the Intensity of erythemia entry in the experiment filed under Cavia porcellus [2] is “no erythemia”.
For `O=c1ccc2cc3c(oc4ccccc43)c(CO)c2o1`, in that order: 0.19 kJ m**-2, 6.8 µM, 0.97 kJ m**-2, 3 µM and “no erythemia”.
On to `CCN(CC)Cc1cc2cc3c(cc2oc1=O)oc1ccccc13`, for which the IC50 in experiment [1] was > 30 kJ m**-2; in experiment [3], > 30 µM; in experiment [4] it was > 30 kJ m**-2; in experiment [5], > 30 µM. Moreover, the Intensity of erythemia entry in the experiment listed under Cavia porcellus [2] was “no erythemia”.
For the compound `Cc1cc(=O)oc2cc3oc4cc(CO)ccc4c3cc12`, the IC50 is 0.16 kJ m**-2 in experiment [1], > 30 µM in experiment [3], 0.48 kJ m**-2 in experiment [4] and > 30 µM in experiment [5]. In addition, the Intensity of erythemia result in the experiment filed under Cavia porcellus [2] was “no erythemia”.
Turning to `O=c1cc(CO)c2cc3c(cc2o1)oc1ccccc13`, the IC50 turned out to be 0.11 kJ m**-2 in experiment [1], 3.8 µM in experiment [3], 0.67 kJ m**-2 in experiment [4] and 0.94 µM in experiment [5]. The Intensity of erythemia entry in the experiment filed under Cavia porcellus [2] is “no erythemia”.
For `CCN(CC)Cc1ccc2c(c1)oc1cc3oc(=O)cc(C)c3cc12`, in that order: 1.83 kJ m**-2, > 30 µM, 2.22 kJ m**-2, > 30 µM and “no erythemia”.
Regarding `COc1c2occc2cc2ccc(=O)oc12` [METHOXSALEN], the IC50 in experiment [1] is 1.23 kJ m**-2; in experiment [3] it was > 30 µM; in experiment [4], 3.59 kJ m**-2; in experiment [5], > 30 µM. For the same compound, the Intensity of erythemia entry in the experiment listed under Cavia porcellus [6] is “Partially active”. For the same compound, in the experiment listed under Cavia porcellus [7], the Intensity of erythemia result is “Active”. Besides, in the experiment filed under Cavia porcellus [8], the Intensity of erythemia entry is “inactive”.
`CCN(CC)Cc1c2oc(=O)ccc2cc2c1oc1ccccc12`: the IC50 was found to be 0.65 kJ m**-2 in experiment [1], 10.7 µM in experiment [3], 9.3 kJ m**-2 in experiment [4] and 10.7 µM in experiment [5]. For the same compound, in the experiment listed under Cavia porcellus [2], the Intensity of erythemia entry was “no erythemia”.
Turning to `O=c1oc2cc3oc4ccccc4c3cc2cc1CO`, the IC50 in experiment [1] is 1.06 kJ m**-2; in experiment [3], > 30 µM; in experiment [4], 16.8 kJ m**-2; in experiment [5], > 30 µM. In the experiment listed under Cavia porcellus [2], the Intensity of erythemia result is “no erythemia”.
For `CCN(CC)Cc1c2ccc(=O)oc2cc2oc3ccccc3c12`, the IC50 in experiment [1] was > 30 kJ m**-2; in experiment [3], > 30 µM; in experiment [4], > 30 kJ m**-2; in experiment [5], > 30 µM. Moreover, in the experiment listed under Cavia porcellus [2], the Intensity of erythemia entry was “no erythemia”.
